Assay results from ChEMBL document CHEMBL1759978, “Synthesis and biological evaluation of fatty acyl ester derivatives of 2',3'-didehydro-2',3'-dideoxythymidine” (Bioorg Med Chem Lett, 2011).
Active and inactive are the calls of the source. The calls are words filed in the database; no cut-off is given here.

Experiments:
[1] = test system: Human immunodeficiency virus 1; assay: Antiviral activity against Human immunodeficiency virus 1 3B infected in human SupT1 cells by cell-associated transmission assay; format: functional, organism-based; details: SUP-T1
[2] = test system: HeLa; assay: Cytotoxicity against human HeLa P4/R5 cells by MTS assay; format: cell-based; details: read-out: EC50 (the source's name)
[3] = test system: Human immunodeficiency virus 1; assay: Antiviral activity against Human immunodeficiency virus 1 BAL by MAGI assay; format: functional, organism-based
[4] = test system: Human immunodeficiency virus 1; assay: Antiviral activity against Human immunodeficiency virus 1 3B by MAGI assay; format: functional, organism-based
[5] = test system: CCRF-CEM; assay: Cellular uptake in human CCRF-CEM cells at 10 uM after 1 hr by real time fluorescence microscopy; format: ADME, cell-based
In short: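 Live CCRF-CEM cells were incubated 1 h with 10 of the fluorescein-labelled conjugates, with DMSO and free 5(6)-carboxyfluorescein as controls, then imaged by fluorescence light microscopy.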

[6] = test system: CCRF-CEM; assay: Cellular uptake in human CCRF-CEM cells at 10 uM after 1 to 8 hrs by flow cytometry; format: ADME, cell-based
In short: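 CCRF-CEM T lymphoblastoid cells grown to 70% confluency, then exposed to 10 of the fluorescein-tagged conjugates for 1, 2, 4 and 8 h, with DMSO and free 5(6)-carboxyfluorescein as controls. Uptake was read by flow cytometry in the FITC channel as the mean fluorescence of 10,000 cells, in triplicate.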

[7] = test system: CCRF-CEM; assay: Cellular uptake in human CCRF-CEM cells at 10 uM after 1 to 8 hrs measured after 5 mins trypsin wash off by flow cytometry relative to control; format: ADME, cell-based
[8] = species on record: Homo sapiens; assay: Spermicidal activity against human sperm assessed as immobolizing sperm treated for 10 mins by microscopy relative to control; format: functional
[9] = species on record: Homo sapiens; assay: Spermicidal activity against human sperm assessed as sperm tail response at 1 mg/ml for 10 mins by microscopy relative to control; format: functional
[10] = test system: Human immunodeficiency virus 1; assay: Antiviral activity against Human immunodeficiency virus 1 infected in human CEM-SS cells assessed as inhibition of viral replication; format: functional, organism-based; details: Human immunodeficiency virus 1, CEM-SS

SMILES	EC50 [1] [µM]	CC50 [2] [µM]	EC50 [3] [µM]	EC50 [4] [µM]	Drug uptake [5]	Drug uptake [6]	Drug uptake [7]	Activity [8]	Activity [9]	EC50 [10] [µM]
Cc1cn([C@H]2C=C[C@@H](COC(=O)CCCCCCCCCCCBr)O2)c(=O)[nH]c1=O	> 206	> 200	2.3	14.9						
O=C(O)c1ccc2c(c1)C1(OC2=O)c2ccc(O)cc2Oc2cc(O)ccc21					Not Active					
Cc1cn([C@H]2C=C[C@@H](COC(=O)CCCCCCCCCCCNC(=O)c3ccc(-c4c5ccc(=O)cc-5oc5cc(O)ccc45)c(C(=O)O)c3)O2)c(=O)[nH]c1=O					Active	Active	Active			
CCSCCCCCCCCCCCC(=O)OC[C@@H]1C=C[C@H](n2cc(C)c(=O)[nH]c2=O)O1	46.5	> 200	5.8	14.4				inactive	inactive	
Cc1cn([C@H]2C=C[C@@H](CO)O2)c(=O)[nH]c1=O [STAVUDINE]	136		28.1	26.8						
Cc1cn([C@H]2C=C[C@@H](COC(=O)CCNC(=O)c3ccc(-c4c5ccc(=O)cc-5oc5cc(O)ccc45)c(C(=O)O)c3)O2)c(=O)[nH]c1=O					Not Active	Not Active				
CCCCCCCCCCCCCC(=O)OC[C@@H]1C=C[C@H](n2cc(C)c(=O)[nH]c2=O)O1	> 230	> 200	12.4	78.3				inactive	inactive	
Cc1cn([C@H]2C=C[C@@H](COC(=O)CCCCCCCCCCCN=[N+]=[N-])O2)c(=O)[nH]c1=O	22.4	> 200	3.1	6.7				inactive	inactive	
CCSCCCCCCCCCCCC(=O)O										9.4
